Experimental data as given in PMC11094580 (EFSA Journal, 2024).
“Also recorded” adds a separate entry of the source. Read-outs that look alike come from different tables or passages of the source.

Legend:
[1] = system: Mice (strain not specified); details: Gavage, M, 3/group; ref Ortiz‐Andrade et al. (2008); cited from earlier work
[2] = system: Lactobacillus rhamnosus subsp. Rhamnosus NCTC 10302; details: 25 μg/mL, cultures of L. rhamnosus; ref Pereira‐Caro et al. (2016); cited from earlier work
[3] = system: quinine metabolism in human liver microsomes; details: substrate quinine; ref Fasinu et al. (2013), Ho et al. (2001); cited from earlier work
Wistar rats [4] = assay: 28-day dose range-finding oral toxicity study in Wistar rats; type: in vivo, rat
Outline: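 Test compound given by gavage at 1000 to 5000 mg/kg bw per day; haematology, clinical chemistry and organ weights, including uterus weight, were recorded.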

simvastatin metabolism = details: rat and human hepatocytes and microsomes; ref Ubeaud et al. (1999); cited from earlier work
Wistar rats [5] = details: 200 mg/kg bw per day, 20 weeks, gavage, male rats; ref Ganapathy et al. (2008); cited from earlier work
Pig caecum = details: anaerobic incubation 0-24 h; ref Labib et al. (2004); cited from earlier work
CYP3A4 = details: testosterone (10 μM); ref Lu et al. (2011); cited from earlier work
ERβ and ERα = details: in vitro; ref Helle et al. (2015); cited from earlier work
CYP2C19 = details: ref Lu et al. (2011); cited from earlier work
Sprague Dawley rats [6] = assay: Extended one-generation reproductive toxicity; type: in vivo, rat
[7] = 10 h post dosing; ref Felgines et al. (2000); cited from earlier work
CYP2D6 = details: concentrations up to 10 μM; ref Lu et al. (2011); cited from earlier work
CYP450 isoforms = details: read-out: IC50 or Ki values; certain CYP450 isoforms; ref Lu et al. (2011); cited from earlier work
[8] = ref Rebello et al. (2020), cited from earlier work
Stability as powder = type: physicochemical; details: room temperature (~ 22°C), long-term
Outline: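 The solid was held under accelerated conditions (45°C) and under normal storage at room temperature.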

[9] = Octanol/water partition coefficient; type: physicochemical
Sprague Dawley rats [10] = assay: Dose range-finding study for the EOGRT study, dietary; type: in vivo, rat
Clostridium orbiscindens = details: ref Schoefer et al. (2003); cited from earlier work
CYP2C9 = details: ref Lu et al. (2011); cited from earlier work
[11] = molecular target: simvastatin metabolism in human liver microsomes; details: ref Ubeaud et al. (1999); cited from earlier work
[12] = human volunteers; ref Documentation provided to EFSA No. 4; cited from earlier work
Stability in solution = type: physicochemical
Outline: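 Test compound was dissolved at 10 g per 100 g propylene glycol and stored at 25 ± 2°C and 60 ± 5% RH, with sampling at 1, 2, 3 and 4 months; recovery was the read-out. Separately, aqueous buffer solutions (50 mg/kg) at pH 3, 5 and 7 were incubated at 90°C as accelerated testing.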

human faecal slurries = details: 50 μmol incubated, ref Pereira‐Caro et al. (2015), cited from earlier work
Wistar rats [13] = details: 50 mg/kg bw per day, 4 weeks; ref Motawi et al. (2014); cited from earlier work
[14] = F1 C1A females, high‐dose group

## O=C1CC(c2ccc(O)cc2)Oc2cc(O)cc(O)c21 (stereo not shown) [naringenin, 4H‐1‐Benzopyran‐4‐one, 2,3‐dihydro‐5,7‐dihydroxy‐2‐(4‐hydroxyphenyl)‐]
[1]
  LD50: > 5000 mg/kg bw
[2]
  Recovery: 83%
[3]
  IC50: 139 to 188 µM
Wistar rats [4]; gavage 28 days
  uterus weight: no effects on uterus weight
Wistar rats [4]; gavage, doses from 1000 to 5000 mg/kg bw per day
  Mortality: Mortality was observed at the highest dose tested
Simvastatin metabolism
  Ki: 5 to 30 µM
Wistar rats [5]
  assessed biochemical parameters in stomach and liver: no significant effects
Pig caecum
  Results: microbial transformation products: Naringenin was transformed to 3‐(4‐hydroxyphenyl)‐propionic acid and 3‐phenylpropionic acid
CYP3A4
  IC50: […]
ERβ and ERα
  affinity for oestrogen receptors: stronger affinity with ERβ than ERα
CYP2C19
  IC50: < 5 µM
Sprague Dawley rats [6]; F1 C1A females
  Absolute organ weight: ↑ G3, G4 thymus; also recorded: ↑ G4 spleen and iliac lymph nodes
  Thyroid hormone levels: T4: T4: –
Sprague Dawley rats [6]; [14]
  increase in mean platelet count: 25%
  mean platelet count: 1138.20 × 10^3 cells/μL
Sprague Dawley rats [6]; F1 C1A males
  Absolute organ weight: ↓ G2 and G3 testes and iliac lymph nodes; also recorded: ↓ G4 iliac lymph nodes
  Lymphocyte typing (spleen): T helper cells (CD4+): T helper cells (CD4+): ↑ G2, G3 and G4, no dose‐related trend
  Thyroid hormone levels: T4: T4: –
  Thyroid hormone levels: TSH: TSH: –
Sprague Dawley rats [6]; F1 C1B females
  Absolute organ weight: ↑ G4 thymus; also recorded: ↑ G3 uterus with cervix
Sprague Dawley rats [6]; F1 C1B males
  Absolute organ weight: ↑ G3 thymus
Sprague Dawley rats [6]; F1 pups (surplus) females, PND 21
  Absolute organ weight: PND 21: ↓ G2 spleen; ↑ G3 spleen; ↓ G2 brain
Sprague Dawley rats [6]; F1 pups (surplus) males, PND 21
  Absolute organ weight: PND 21: ↑ G3 spleen
Sprague Dawley rats [6]; F1 pups, PND4, highest dose females
  reduction of anogenital distance (AGD): 4%
Sprague Dawley rats [6]; F1‐C1A cohort
  decreased normal sperm: ~ 1%
  increased sperm with abnormalities: 50%
Sprague Dawley rats [6]; F1‐C1A females, highest dose group
  increase of thymus gland weight: 24%
Sprague Dawley rats [6]; F1‐C1A males, high dose
  reduction of daily sperm production: 2%
Sprague Dawley rats [6]; F1‐C1A males, low dose
  reduction of daily sperm production: 7%
Sprague Dawley rats [6]; F1‐C1A males, mid dose
  decrease of absolute iliac lymph node weight: 30%
Sprague Dawley rats [6]; F1‐CB cohort, G3
  mean pre-coital interval: 7.6 days
Sprague Dawley rats [6]; F2, PND 1, males, group G4‐C1B
  change in mean pup weight: −4%
Sprague Dawley rats [6]; F2, PND 4, females, group G4‐C1B
  change in mean pup weight: −8%
Sprague Dawley rats [6]; F2, PND 14, females, group G3‐C1B
  change in mean pup weight: −5%
Sprague Dawley rats [6]; F2, PND 14, females, group G4‐C1B
  change in mean pup weight: −5%
Sprague Dawley rats [6]; P females, significant in lowest and highest exposed groups
  oestrous cycle length, increase following exposure: up to 6%
Sprague Dawley rats [6]; P generation, G4
  mean pre-coital interval: 8 days
Sprague Dawley rats [6]; P males, high‐dose group
  decrease in mean urinary pH value: 12%
  increase in mean urinary specific gravity: 1%
Sprague Dawley rats [6]; adults, chronic APET as flavouring substance, NOAEL 1320 mg/kg bw per day
  margin of exposure (MoE): 1590
Sprague Dawley rats [6]; adults, chronic combined exposure incl. other food sources
  margin of exposure (MoE): 1390
Sprague Dawley rats [6]; all tested dose groups, P and F1‐C1B generations
  fertility indices (pregnancy, parturition and gestation): 100%
Sprague Dawley rats [6]; children, acute combined exposure
  margin of exposure (MoE): 48
Sprague Dawley rats [6]; children, chronic APET as flavouring substance, NOAEL 1320 mg/kg bw per day
  margin of exposure (MoE): 630
Sprague Dawley rats [6]; children, chronic combined exposure incl. other food sources
  margin of exposure (MoE): 550
Sprague Dawley rats [6]; high‐dose P females
  post-implantation loss: 12.6%
Sprague Dawley rats [6]; mid‐dose
  NOAEL (dietary concentration): 20,000 mg/kg feed
Sprague Dawley rats [6]; mid‐dose, P males, pre‐cohabitation period
  NOAEL: 1320 mg/kg bw per day
[7]
  naringenin in caecal contents: 15 μmol/caecum
CYP2D6
  inhibition: No appreciable inhibition
CYP450 isoforms
  IC50: ~10 µM
[8]; 150 mg
  AUC0‐24h: 67.61 ± 24.26 µM·h
  T max: 2 h
  half-life in plasma: 3 h
[8]; 150 mg, listed as Nar‐A
  T max: 3.2 ± 0.7 h
[8]; 600 mg
  AUC0‐24h: 199.05 ± 24.36 µM·h
  T max: 2 h
  half-life in plasma: 2.65 h
[8]; 600 mg, listed as NAR‐A
  T max: 2.4 ± 0.7 h
Stability as powder
  time remaining stable: ~2 years
[9]
  octanol/water partition coefficient: 2.52
Sprague Dawley rats [10]; 20,000 mg/kg feed (G3)
  mean pre-coital interval: 7.6 days
Sprague Dawley rats [10]; all dose groups
  clinical signs, mortality, morbidity: No clinical signs of toxicity, no mortality or morbidity
Sprague Dawley rats [10]; females
  dose up to which no toxicity was produced: ≤ 2724 mg/kg bw per day
Sprague Dawley rats [10]; males
  dose up to which no toxicity was produced: ≤ 2205 mg/kg bw per day
Sprague Dawley rats [10]; males 29 days, females 51–62 days
  dietary concentration up to which no toxicity was produced: up to 25,000 mg/kg feed
Clostridium orbiscindens
  Results: conversion by C. orbiscindens: converted 0.5 mM naringenin to 3‐(4‐hydroxyphenyl) propionic acid
CYP2C9
  IC50: < 5 µM
[11]
  Ki: 23 µM
[12]
  glucuronic acid and sulfate conjugates as share of the dose: ~ 20 % of the dose
Stability in solution; 25 ± 2°C, 60 ± 5% RH
  time stable when dissolved in propylene glycol: at least 4 months
Stability in solution; aqueous buffer solutions (50 mg/kg) pH 3, 5, 7 at 90°C
  time for which stability was demonstrated: up to 8 h
Human faecal slurries; after 4 h of incubation
  naringenin remaining: 26 to 36 µmol
Human faecal slurries; after 6 h of incubation
  naringenin remaining: 13 to 28 µmol
Human faecal slurries; after 24 h of incubation
  naringenin remaining: 3 to 8 µmol
Wistar rats [13]
  histopathological examination of the liver: slight inflammatory cell infiltration in the portal areas
